TNAP inh hi DEA = blocks human TNAP under high phosphate acceptor concentration | inhibition, % at 20 µM | AID 1135 | 200,000 tested, 0.03% active | P05186 | purified TNAP, CDP-star luminescence, 1 M DEA;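 active = over 50% inhibition of tissue-nonspecific alkaline phosphatase at 20 µM in the single-dose screen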
Target sequence (P05186 whole entry, looked up): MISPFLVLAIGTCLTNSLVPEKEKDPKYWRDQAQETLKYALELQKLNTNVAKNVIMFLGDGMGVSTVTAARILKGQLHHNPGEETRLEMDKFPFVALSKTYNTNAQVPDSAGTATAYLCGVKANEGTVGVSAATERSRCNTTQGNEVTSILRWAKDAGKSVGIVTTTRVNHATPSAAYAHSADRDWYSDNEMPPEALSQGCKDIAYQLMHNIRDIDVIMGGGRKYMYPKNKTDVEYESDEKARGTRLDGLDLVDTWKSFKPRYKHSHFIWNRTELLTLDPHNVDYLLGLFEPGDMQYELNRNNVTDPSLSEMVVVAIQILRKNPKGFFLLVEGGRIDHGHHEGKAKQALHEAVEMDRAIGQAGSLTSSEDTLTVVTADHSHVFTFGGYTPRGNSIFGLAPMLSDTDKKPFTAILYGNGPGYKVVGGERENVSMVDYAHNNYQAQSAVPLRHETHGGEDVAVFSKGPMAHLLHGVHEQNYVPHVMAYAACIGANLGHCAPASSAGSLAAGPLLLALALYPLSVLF
TNAP inh noacc = blocks human TNAP activity with no phosphate acceptor present; purified TNAP, CDP-star luminescence, 30 min; AID 1012; inhibition, % at 20 µM; 200,000 tested, 0.26% active; P05186;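 active = tissue-nonspecific alkaline phosphatase inhibition above about 50% at 20 µM in the single-dose screen, limit read from the data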
HMGR II inh = inhibitors of class II HMG-CoA reductase from Enterococcus faecalis | 190,000 tested, 0.41% active | purified E. faecalis HMGR, NADPH absorbance 340 nm kinetic | inhibition, % at 10 µM;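 active = inhibition above a set limit, the median over all tested compounds plus 3 SD, cut at about 9.5% in these data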;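 note: enzyme runs in reverse so mevalonate oxidation gives rising NADPH absorbance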
TNAP act hi DEA = TNAP (human) activation, high acceptor | AID 1136 | activation factor at 20 µM | 200,000 tested, under 10 active | purified TNAP, CDP-star luminescence, 1 M DEA, 30 min; active compounds read high; 0 = EDTA background, 1 = DMSO-only activity | P05186;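 active = activation factor at least 2 at 20 µM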
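Measured by: Luminescent substrate turnover signal | Test system: Human TNAP | Input: TNAP 1/800 final | Dosing: 20 µM single point | Schedule: 30 min, room temperature | Controls: EDTA wells as negative control, DMSO wells as positive control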
Insulin prom inh = TRM-6 insulin promoter activity inhibition; inhibition, % at 2 µM; AID 1273; TRM-6 cells, insulin promoter-eGFP reporter, imaging; reporter expression induced with tamoxifen; 130,000 tested, 0.9% active;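 active = inhibition above the mean plus 3 SD, with well images judged a real hit on visual review, cut at about 60% in these data, passing the limit was not always enough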
A number is an active result. An excerpt weighted towards active compounds, which were near 1.2% of everything screened.

What do the screens show for `CCc1ccc(NC(=O)COC(=O)c2ccc(Cl)c(S(=O)(=O)N3CCCCCC3)c2)cc1`?
TNAP inh hi DEA: inactive; TNAP inh noacc: inactive; HMGR II inh: inactive; TNAP act hi DEA: inactive; Insulin prom inh: inactive

How did CCOCC(=O)Nc1cccc(SC)c1 do in these assays?
TNAP inh hi DEA: inactive; TNAP inh noacc: inactive; HMGR II inh: inactive; TNAP act hi DEA: inactive

Results for CCCc1cc(C(N)=O)c(NC(=O)c2cc(C)on2)s1 ?
TNAP inh hi DEA: inactive; TNAP inh noacc: inactive; HMGR II inh: inactive; TNAP act hi DEA: inactive; Insulin prom inh: inactive

How did Cc1ccccc1OCCNC(=O)/C=C/c1ccccc1 do in these assays?
TNAP inh hi DEA: inactive; TNAP inh noacc: inactive; HMGR II inh: inactive; TNAP act hi DEA: inactive; Insulin prom inh: inactive

How did CC(C)(C)c1nnc(NC(=O)CN2C(=O)C3C4C=CC(C4)C3C2=O)s1 (stereo unspecified) do in these assays?
TNAP inh hi DEA: inactive; TNAP inh noacc: inactive; HMGR II inh: inactive; TNAP act hi DEA: inactive; Insulin prom inh: 75

How did NS(=O)(=O)c1ccc(NC(=O)COC(=O)COc2ccc(Cl)cc2)cc1 do in these assays?
TNAP inh hi DEA: inactive; TNAP inh noacc: inactive; HMGR II inh: inactive; TNAP act hi DEA: inactive

What do the screens show for `COc1ccc(-c2c(-c3ccc(O)cc3O)n[nH]c2C)cc1OC`?
TNAP inh hi DEA: inactive; TNAP inh noacc: inactive; HMGR II inh: inactive; TNAP act hi DEA: inactive; Insulin prom inh: inactive

Results for Cc1c(CN2CCc3c([nH]c4ccccc34)C2C2CCCCC2)cnn1C (stereo unspecified) ?
TNAP inh hi DEA: inactive; TNAP inh noacc: inactive; HMGR II inh: 19; TNAP act hi DEA: inactive

What do the screens show for `O=C(/C=C/c1ccccc1[N+](=O)[O-])NCc1ccc(Cl)cc1`?
TNAP inh hi DEA: inactive; TNAP inh noacc: inactive; HMGR II inh: inactive; TNAP act hi DEA: inactive

How did CN(C)c1ccc(NC(=O)C2CCCN(S(=O)(=O)c3ccccc3)C2)cc1 (stereo unspecified) do in these assays?
TNAP inh hi DEA: inactive; TNAP inh noacc: inactive; HMGR II inh: inactive; TNAP act hi DEA: inactive

How did O=C(c1cc2cc([N+](=O)[O-])ccc2oc1=O)N1CCN(C2CCCCC2)CC1 do in these assays?
TNAP inh hi DEA: inactive; TNAP inh noacc: inactive; HMGR II inh: 9.7; TNAP act hi DEA: inactive

Results for CC(C)(C)C(=O)N1CCC[C@H]1C(O)(c1ccccc1)c1ccccc1 ?
TNAP inh hi DEA: inactive; TNAP inh noacc: inactive; HMGR II inh: 14; TNAP act hi DEA: inactive; Insulin prom inh: inactive

How did CCOC(=O)C1CCCN(c2c(N3CCN(c4ccccn4)CC3)c(=O)c2=O)C1 (stereo unspecified) do in these assays?
TNAP inh hi DEA: inactive; TNAP inh noacc: inactive; HMGR II inh: inactive; TNAP act hi DEA: inactive; Insulin prom inh: 86

Results for O=C(CSc1nnc2ccccn12)NCc1ccco1 ?
TNAP inh hi DEA: inactive; TNAP inh noacc: inactive; HMGR II inh: inactive; TNAP act hi DEA: inactive; Insulin prom inh: 71

How did CC(=O)Nc1ccc2c(c1)OCO2 do in these assays?
TNAP inh hi DEA: inactive; TNAP inh noacc: inactive; HMGR II inh: inactive; TNAP act hi DEA: inactive; Insulin prom inh: inactive

Results for Cc1ccc(-n2c(=O)[nH]cc(C(=O)Nc3ccc4c(c3)OCCO4)c2=O)cc1C ?
TNAP inh hi DEA: inactive; TNAP inh noacc: inactive; HMGR II inh: inactive; TNAP act hi DEA: inactive; Insulin prom inh: 86

What do the screens show for `c1csc(C(c2nnnn2C2CCCC2)N2CCCC3(CCCCC3)C2)c1` (stereo unspecified)?
TNAP inh hi DEA: inactive; TNAP inh noacc: inactive; HMGR II inh: inactive; TNAP act hi DEA: inactive; Insulin prom inh: inactive

What do the screens show for `Cc1ccc(S(=O)(=O)N(C)C)cc1NC(=O)COC(=O)/C(=C/c1ccc(F)cc1)c1cccs1`?
TNAP inh hi DEA: inactive; TNAP inh noacc: inactive; HMGR II inh: inactive; TNAP act hi DEA: inactive; Insulin prom inh: 64

How did COc1ccccc1C(=O)NNC(=O)c1nn(Cc2ccccc2)c(=O)c2ccccc12 do in these assays?
TNAP inh hi DEA: inactive; TNAP inh noacc: inactive; HMGR II inh: inactive; TNAP act hi DEA: inactive; Insulin prom inh: 80

How did COc1ccc(S(=O)(=O)c2nnn(-c3ccccc3Cl)c2N)cc1 do in these assays?
TNAP inh hi DEA: inactive; TNAP inh noacc: inactive; HMGR II inh: inactive; TNAP act hi DEA: inactive; Insulin prom inh: 73

How did CCNC(=S)SCCOc1ccc(C)cc1 do in these assays?
TNAP inh hi DEA: inactive; TNAP inh noacc: inactive; HMGR II inh: inactive; TNAP act hi DEA: inactive; Insulin prom inh: inactive

What do the screens show for `CCOC(=O)c1c(C)nc2sc(C(=O)Nc3ccccc3)c(N)c2c1-c1ccc(OC)cc1`?
TNAP inh hi DEA: inactive; TNAP inh noacc: inactive; HMGR II inh: inactive; TNAP act hi DEA: inactive; Insulin prom inh: inactive

Results for O=C(NC1CC1)C1CCN(C2CCN(C(=O)Cc3ccc(F)cc3)CC2)CC1 ?
TNAP inh hi DEA: inactive; TNAP inh noacc: inactive; HMGR II inh: inactive; TNAP act hi DEA: inactive

Screening data from PubChem BioAssay.
